The list is not random: actives were taken first. Their share in the collection is about 2.6%.
MEKK2mut PB1 HTS: MEK5 binding signal on mutant MEKK2 PB1, primary screen, biochemical, multiplex bead flow cytometry, Alexa488-MEK5 | Alexa488-MEK5 binding to MEKK2 mutant | percent response, % at 10 µM | 290,000 tested, 0.35% active | AID 1530, 2009; in the data active = percent response above about 24%, passing the limit was not always enough
Hep lipid drop: inhibitors of hepatocyte lipid droplet formation, primary screen, imaging, high-throughput imaging, BODIPY stain; AML12 mouse hepatocytes, oleate lipid droplets; inhibition, % at 6.5 µM; 240,000 tested, 0.4% active;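 active = lipid droplet intensity inhibited by at least 50%, with more than 500 cells counted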
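Assay system: AML12 mouse liver cells | Compound dosing: One dose, 6.5 µM compound | Read-out basis: Droplet intensity reduction, % inhibition | Measured by: Fluorescence imaging, 20x objective, two fields per well | Schedule: Overnight treatment with compound plus oleate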
MEKK3 PB1 HTS: modulators of MEKK3-MEK5 PB1 binding, primary screen, biochemical, wildtype MEKK3, multiplex bead flow cytometry, Alexa488-MEK5; bead-based flow cytometry, Alexa488-MEK5 binding to MEKK3; actives lie on both sides; 0 = blocked by unlabeled MEK5, 100 = vehicle; binding response (% of control), % at 10 µM; Mitogen-activated protein kinase kinase kinase 3 (Homo sapiens), Q99759; AID 1529, 2009; 290,000 tested, 1.4% active;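 active = binding response more than 3 SD above or below the average of its plate-row segment, actives on both sides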;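 also: Alexa488 bead fluorescence after subtracting the streptavidin-only scavenger bead signal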
Target sequence (Q99759 whole entry, looked up): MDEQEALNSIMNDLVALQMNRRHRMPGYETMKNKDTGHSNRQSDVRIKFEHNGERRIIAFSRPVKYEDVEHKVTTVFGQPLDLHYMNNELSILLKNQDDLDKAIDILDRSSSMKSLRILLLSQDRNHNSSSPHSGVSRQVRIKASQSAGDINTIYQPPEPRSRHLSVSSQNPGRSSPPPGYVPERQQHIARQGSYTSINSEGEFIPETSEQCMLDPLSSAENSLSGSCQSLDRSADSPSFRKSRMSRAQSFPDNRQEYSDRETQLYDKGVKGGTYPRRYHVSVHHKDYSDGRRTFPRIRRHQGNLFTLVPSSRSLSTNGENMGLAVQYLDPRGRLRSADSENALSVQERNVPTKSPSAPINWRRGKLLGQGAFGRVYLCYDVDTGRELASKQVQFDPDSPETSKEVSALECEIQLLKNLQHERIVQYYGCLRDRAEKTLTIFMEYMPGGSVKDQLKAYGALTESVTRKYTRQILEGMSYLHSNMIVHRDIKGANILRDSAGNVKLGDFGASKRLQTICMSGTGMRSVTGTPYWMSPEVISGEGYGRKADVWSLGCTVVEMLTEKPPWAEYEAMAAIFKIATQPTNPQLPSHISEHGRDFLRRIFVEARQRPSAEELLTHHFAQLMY
MEKK2 WT-MEK5: modulators of MEK5 binding to wildtype MEKK2, primary screen, biochemical, multiplex bead flow cytometry, Alexa488-MEK5; AID 1531, 2009; 290,000 tested, 1.1% active; Mitogen-activated protein kinase kinase kinase 2 (Homo sapiens), Q9Y2U5; binding response (% of control), % at 10 µM; Alexa488-MEK5 binding to MEKK2 WT; actives lie on both sides; in the data active = binding response below about 67% or above about 130%
Each line names hits and unclear results; the compound was inactive in the other large screens; [ ] = dose if it differs, or a comment.

CCC(=O)Nc1ccc(OCc2nnc3c4ccccc4c(C)nn23)cc1	none
CN1CCN(C(=O)c2ccc3c(c2)N(C)C(=O)/C(=C/c2cccc(Cl)c2)S3)CC1	MEKK2 WT-MEK5 137
COc1ccc(CCC(=O)OCC(=O)Nc2ccc(OC)c(OC)c2)cc1OC	none
Cc1onc(-c2c(F)cccc2Cl)c1C(=O)NCCc1ccncc1	none
Cc1cc2cc(CNC(=O)c3ccc(Br)o3)ccc2[nH]1	MEKK2 WT-MEK5 53[inhibitor]
O=[N+]([O-])c1ccc(N/N=C/c2c[nH]c3ccccc23)cc1	none (no result: Hep lipid drop)
CCN(CC)c1ccc(/C=C(\C#N)c2nc(-c3cccs3)c(NC(C)=O)s2)cc1	MEKK2mut PB1 HTS 517, MEKK2 WT-MEK5 290
CCC(=O)OC1(C)C(=O)C2=COC(c3ccc(OC)cc3)=CC2=C(Br)C1=O (stereo not drawn)	none (no result: Hep lipid drop)
CC(C)c1onc(C(=O)NCc2ccccc2)c1[N+](=O)[O-]	none
O=C(c1ccc(NS(=O)(=O)c2ccccc2)cc1)N1CCOCC1	none
O/C(=C\c1nc2ccccc2nc1/C=C(\O)c1ccccc1)c1ccccc1	MEKK2 WT-MEK5 20
CCC(=O)NC(c1cccs1)c1cc([N+](=O)[O-])c2cccnc2c1O (stereo not drawn)	MEKK3 PB1 HTS 128
Cc1ccc(NC2=C(NCCO)C(=O)c3ccccc3C2=O)cc1	Hep lipid drop 59
CCn1nc(C)c(CNC(=O)c2cc(COc3ccc(F)cc3Cl)on2)c1C	none
O=C(CNC(=O)c1cccs1)N/N=C/c1c(F)cccc1Cl	none
Cc1nc(NCCc2ccccc2)sc1C(=O)N(C)C	none
CCOC(=O)c1c(NC(=O)C(NCCN(C)C)c2ccccc2)sc2c1CCCC2 (stereo not drawn)	MEKK2mut PB1 HTS 43, MEKK2 WT-MEK5 171
N=c1n(CCN2CCCC2)c2ccccc2n1CC(O)c1ccc(Cl)c(Cl)c1 (stereo not drawn)	MEKK2 WT-MEK5 152
COc1cc(C(=O)Nc2nc(-c3ccc(C)cc3)cs2)ccc1OCC(=O)N1CCOCC1	Hep lipid drop 88
N#Cc1ccc(CN2CCN(CC(=O)NCCc3ccc(Cl)cc3Cl)CC2)cc1	MEKK2mut PB1 HTS 28, MEKK2 WT-MEK5 151
Cc1ccc2c(c1)C1CCCC3C1N2CC(=O)N3Cc1ccccc1 (stereo not drawn)	MEKK2 WT-MEK5 18
O=C(/C=C/c1ccccc1)C1=C(O)C(=O)N(CCO)C1c1ccc2c(c1)OCO2 (stereo not drawn)	none
COc1ccc(/C=N/NC(=O)CCC(=O)Nc2ccccc2)cc1OC	none
CC(C)CC(=O)NC(=S)N(Cc1ccccc1)Cc1ccccc1	MEKK3 PB1 HTS 148
CCC1CCCCN1CCCNC(=O)Cn1cnc2sc(C)c(S(=O)(=O)N3CC(C)CC(C)C3)c2c1=O (stereo not drawn)	MEKK2mut PB1 HTS 26, MEKK2 WT-MEK5 135
O=C1OC(c2cccs2)=N/C1=C\c1ccc(-c2ccccc2Cl)o1	MEKK2mut PB1 HTS 82, MEKK2 WT-MEK5 62
CC(C)(C)n1ncc2c(=O)n(Cc3c(F)cccc3Cl)cnc21	none (no result: Hep lipid drop)
Cc1cc(C)c(OCC(O)CN2CCN(c3ccccn3)CC2)c(C)c1 (stereo not drawn)	MEKK2 WT-MEK5 -8.0
CCOc1ccccc1NC(=O)CCC(=O)O	none (no result: Hep lipid drop)
C(=N\NC1=Nc2cccc3cccc1c23)/c1cccnc1	MEKK2 WT-MEK5 11
CCCN1CCN(C(=O)C2CCN(c3nnc(C)c4c(C)n(-c5ccc(C)cc5)nc34)CC2)CC1	MEKK2mut PB1 HTS 134
O=c1c2c(-c3cccs3)csc2ncn1-c1ccccc1	MEKK2 WT-MEK5 15
Fc1cccc(CN2CCN(Cc3nc(CCc4ccccc4)no3)CC2)c1	none
COC(=O)c1[nH]c2cc(OC)c(OC)cc2c1/C=N/Nc1ccccc1	none
CCN(CC)CCNC(CC(=O)Nc1ccc(Cl)cc1Cl)C(=O)O (stereo not drawn)	Hep lipid drop 63
Cc1ccc(OCC(=O)Nc2cnn(CCCC(=O)O)c2)c([N+](=O)[O-])c1	none
CCCOC(=O)c1ccc(NC(=O)/C=C/c2cccs2)cc1	Hep lipid drop 80
CCN(CC)C(=O)C1CCCN(C(=O)Nc2ccccc2)C1 (stereo not drawn)	none
